hK5 inh: human KLK5 protease inhibitors, primary screen, biochemical, 1536-well; recombinant hK5, fluorogenic AMC substrate cleavage; inhibition, % at 5 µM; 210,000 compounds, 0.59% hits;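 active means inhibition of 40% or more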
Target sequence (Q9Y337 67-293 limits assumed): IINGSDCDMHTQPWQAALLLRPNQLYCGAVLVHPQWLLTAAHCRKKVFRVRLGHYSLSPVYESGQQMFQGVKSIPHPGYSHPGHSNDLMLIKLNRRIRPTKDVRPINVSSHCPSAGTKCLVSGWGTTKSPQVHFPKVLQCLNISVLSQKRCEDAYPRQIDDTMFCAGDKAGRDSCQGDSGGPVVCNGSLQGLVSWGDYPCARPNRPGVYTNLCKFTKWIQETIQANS
Thrombin inh: human alpha-thrombin inhibitors, primary screen, counter-screen for coagulation protease inhibitor project, biochemical, 1536-well, fluorogenic AMC substrate; AID 1046, 2008; Boc-VPR-AMC fluorogenic substrate cleavage; inhibition, % at 5 µM; Prothrombin (Homo sapiens), P00734; 220,000 compounds, 0.26% hits;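 active means inhibition at or above 40%; inactive means inhibition below 40%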
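System: Human alpha-thrombin protein | Medium: pH 7.5 Tris (50 mM) with NaCl 150 mM, Tween 20 0.05% | Times: Enzyme reaction carried out at room temperature | Detection: AMC fluorescence, 355/460 nm | Evaluation: Percent inhibition scaled between no-compound controls and no-enzyme blanks | Benchmarks: Enzyme without compound as high, wells lacking enzyme as low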
Calpain2 inh: inhibitors of pig calpain II, primary screen, biochemical, fluorogenic peptide substrate, 1536-well; inhibition, % at 16 µM; purified calpain II, 30 min; AID 1236, 2008; 220,000 compounds, 0.37% hits;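 active means inhibition above about 50%, limit read from the data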
FXIa inh: human FXIa protease inhibitors, primary screen, biochemical, 1536-well | Coagulation factor XI (Homo sapiens), P03951 | purified FXIa, Boc-Glu-Ala-Arg-AMC fluorogenic substrate | inhibition, % at 5 µM | 220,000 compounds, 0.14% hits | AID 798, 2007;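 active means inhibition of at least 40%; inactive means inhibition below 40%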;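 further: fluorescence of freed AMC excited at 355 nm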
FXIIa inh: human FXIIa protease inhibitors, primary screen, biochemical, 1536-well; Coagulation factor XII (Homo sapiens), P00748; purified FXIIa, Boc-QGR-AMC fluorogenic substrate, 2 h; inhibition, % at 5 µM; 220,000 compounds, 0.3% hits; AID 800, 2007; in the data active means inhibition above about 40%
Each line names hits and unclear results; the compound was inactive in the other large screens. Shown are actives, neighbours in structure and some others; about 1.4% of the full set was active somewhere.

Cc1cc(NC(=O)CSc2nnc(-c3ccncc3)n2N)ccc1Br	Calpain2 inh 137
CCn1cc(C(=O)NCc2ccccc2OC)c(=O)c2cc(S(=O)(=O)N(C)C)ccc21	none
Cc1c(C(=O)N(Cc2ccccc2)Cc2cccs2)cnn1-c1ccc(Cl)cc1	hK5 inh 43.8, FXIIa inh 107.3
C=CC#CC1(O)CC(C)N(C)CC1C (configuration not stated)	hK5 inh 46
Cc1nn(-c2ccccc2)c(C)c1C(=O)OCC(=O)N1CC(=O)Nc2ccccc21	none
CN(C)c1ccc(/C=C/c2ccc3ccccc3[n+]2C)cc1	Calpain2 inh 57
CCOC(=O)c1cc2sccc2n1CC(=O)N1c2ccccc2CC1C (configuration not stated)	FXIIa inh 48.3
CC(=O)c1c(NCCc2ccccc2)nc(=S)n(-c2ccccc2)c1C	none
CCC(=O)c1ccc(OCc2ccccc2)c(OC)c1	none
COc1ccc(C2C(C(=O)Nc3ccccc3OC)=C(C)Nc3ncnn32)cc1 (configuration not stated)	hK5 inh 45, FXIIa inh 107
O=C(CSc1cccc(C(F)(F)F)c1)NCc1ccccc1	none
CC1CN(c2nnnn2-c2ccccc2)CC(C)O1 (configuration not stated)	hK5 inh 66.6
Cn1c(SCC(=O)N2CCc3ccccc3C2)nnc1-c1ccncc1	none
Cc1ccc(-c2cn3cccc(C)c3n2)cc1	none
CN(C)c1ccc(N=Nc2ccccc2C(=O)OCC(=O)NC2CCCC2)cc1	none
COC(=O)Cc1c(C)nc2nc[nH]n2c1=O	hK5 inh 53.8, FXIIa inh 47.8
CCOCCSc1nc2c(c(-c3cccs3)c1C#N)CC/C2=C/c1cccs1	none
COC(=O)CNC(=O)c1sc2ncn(CC(=O)Nc3ccc(C)c(Cl)c3)c(=O)c2c1C	Calpain2 inh 52
CCOc1ccc(NC(=O)C(C)O)c(NS(=O)(=O)c2ccc(CCNC(C)=O)cc2)c1 (configuration not stated)	hK5 inh 79.1, Thrombin inh 104.0
O=C(N/N=C1\CCCc2ccccc21)c1cccc([N+](=O)[O-])c1	none
COc1ccc(NC(=O)c2cccnc2N2CCCC2)cc1	hK5 inh 59
Nc1c(Cl)cc(Cl)cc1C(=O)OCC(=O)NC1CC1	none
O=C(CSCc1c(Cl)cccc1Cl)Nc1ccccc1C(=O)N1CCOCC1	none
COc1cccc(NC(=O)CN(C)CC(=O)Nc2ccc(Cl)cc2[N+](=O)[O-])c1	Calpain2 inh 55.1
Cc1ccccc1Nc1nnc(SCC(=O)NC(=O)Nc2ccc3c(c2)OCCO3)s1	none
O=C(COc1ccccc1)NNC1=NS(=O)(=O)c2ccccc21	none
CCOc1ccc(Nc2nnc(SCc3nc4ccccc4c(=O)[nH]3)s2)cc1	Calpain2 inh 51.6
CS(=O)(=O)N1CCN(C(=O)c2c(F)cccc2F)CC1	none
CC(=O)c1c(NCc2ccccc2)nc(=O)n(-c2ccccc2)c1C	hK5 inh 70.0
CCCN1C(=O)/C(=C/c2cc(C)n(C)c2C)SC1=Nc1ccc(OC)cc1	none
CCc1cccc(CC)c1NC(=O)c1cc(CN2C(=O)c3ccccc3C2=O)ccc1OC	Calpain2 inh 50.1
Cc1c(C(=O)NCCc2ccccc2)oc2ccc(S(=O)(=O)N3CCC4(CC3)OCCO4)cc12	none
Cn1nc(-c2ccc(Cl)cc2)cc1NC(=O)CSCC(=O)O	none
O=C(NNc1cc(Cl)ccc1Cl)c1cccs1	hK5 inh 55
CCC(C)NC(=O)CSc1nc2ccsc2c(=O)n1NC(=O)c1ccccc1 (configuration not stated)	FXIIa inh 40.5
COc1ccc(C2C(Oc3ccccc3C)C(=O)N2Cc2ccc(F)cc2)cc1OC (configuration not stated)	none
COc1ccc(C2C3=C(CC(C)(C)CC3=O)N(C)C3=C2C(=O)CC(C)(C)C3)cc1	none
CCC(=O)c1ccc(OCc2ccc(C(=O)OC)cc2)c(OC)c1	hK5 inh 57.4
O=C(N/N=C1/CCCc2ccccc21)c1cc([N+](=O)[O-])cc([N+](=O)[O-])c1	Calpain2 inh 74 (no result: Thrombin inh)
O=C(O)c1cccc(N2CCCC2)c1	hK5 inh 128.2
Cn1c(N)c(C(=O)COC(=O)CCC2CCCC2)c(=O)n(C)c1=O	Calpain2 inh 80
CCOc1ccc(NC(=O)CCC(=O)O)cc1	none
Cc1ccc(-c2c[n+](CC(=O)Nc3nc(-c4ccc(F)cc4)cs3)c3n2CCC3)cc1	hK5 inh 49.2
COC(=O)c1ccccc1NC(=O)C1CC(=O)N(C2CCCCC2)C1 (configuration not stated)	hK5 inh 63.5
Cc1cccc(C(=O)N[C@H](C(=O)Nc2ncc(C)s2)C(C)C)c1	none
C=C(C)COc1ccc(-c2ncncc2Oc2ccc(OC)cc2)c(O)c1	hK5 inh 43
CCOC(=O)c1cc2sccc2n1CC(=O)O	none
CCc1c(C)nc2ncnn2c1N1CCC(C(=O)Nc2ccccc2)CC1	FXIIa inh 53
Cc1sc(NC(=O)CN(Cc2ccccc2)C(=O)C2CC2)c(C(N)=O)c1C	none
O=C1CCC(C(=O)Nc2cccc3ccccc23)N1 (configuration not stated)	hK5 inh 62, Thrombin inh 104
Cc1ccc(S(=O)(=O)N2CCN(C(C(=O)Nc3ccc(F)cc3)c3ccccc3)CC2)cc1 (configuration not stated)	hK5 inh 46
Nn1c(SCC(=O)Nc2ccc(F)cc2F)nnc1-c1cccnc1	hK5 inh 41
COc1ccc(CNc2ccc(C)c(C)c2)cc1	none
CCN(CC)S(=O)(=O)c1ccc2oc(C(=O)NCc3ccc(C)cc3)c(C)c2c1	Calpain2 inh 63
CCC(C)N(C(=O)COC(=O)CNC(=O)c1ccccc1F)C1CCS(=O)(=O)C1 (configuration not stated)	none
Cn1c(N)c(C(=O)COC(=O)CCC2CCCCC2)c(=O)n(C)c1=O	Calpain2 inh 78
COc1ccc(C(=O)/C=C/Sc2nc3ccccc3o2)cc1	none
O=C(CSc1nnnn1-c1ccccc1)CSc1nnnn1-c1ccccc1	Calpain2 inh 76
CCN(CC)c1ccc(C(=O)NC(=S)Nc2cc(S(=O)(=O)N3CCOCC3)ccc2-n2cncn2)cc1	Calpain2 inh 57.9
COC(=O)C(NC(=O)c1ccccc1)(Nc1nc(C)cs1)C(F)(F)F (configuration not stated)	none
Cc1cccc(C#N)c1NC1=CC(=O)CC(C)(C)C1	none
COCCn1c(C)cc(C(=O)COC(=O)CNC(=O)c2ccccc2)c1C	Calpain2 inh 59
O=C1Nc2ccc(NS(=O)(=O)c3cccs3)c3cccc1c23	none

High-throughput results deposited in PubChem by several laboratories.
